Columns and labels:
PC-3 [1] = assay: Antiproliferative activity against human PC3 cells after 72 hrs by MTT assay; assay type: functional, cell-based; settings: PC-3, 72 h
Procedure, shortened: (§1)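 MTT reduction: cancer lines plated at 0.7×10^5 to 0.3×10^6 cells/well, V79 and L929 fibroblasts at 0.5×10^5 cells/well. Compounds in DMSO (0.1%) were given for 24 h at 0.04–40.92 µM or 72 h at 0.04–8.19 µM. Fresh medium with 0.5 mg/mL MTT was added for 3 h, then formazan was dissolved in DMSO and read at 595 nm as % of control. IC50 came from nonlinear regression with 95% CI. Doxorubicin (0.001–1.06 µM) was the positive control. Triplicate, ≥3 repeats.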

L929 [2] = assay: Antiproliferative activity against mouse L929 cells after 72 hrs by MTT assay; assay type: cell-based; settings: L929, 72 h; procedure, shortened: as §1
SF-295 [3] = assay: Antiproliferative activity against human SF295 cells after 72 hrs by MTT assay; assay type: functional, cell-based; settings: SF-295, 72 h; procedure, shortened: as §1
V79 [4] = assay: Antiproliferative activity against chinese hamster V79 cells after 72 hrs by MTT assay; assay type: cell-based; settings: Cricetulus griseus, V79, 72 h; procedure, shortened: as §1
SW-620 = assay: Antiproliferative activity against human SW620 cells after 72 hrs by MTT assay; assay type: functional, cell-based; settings: SW-620, 72 h; procedure, shortened: as §1
MDA-MB-435 = assay: Antiproliferative activity against human MDA-MB-435 cells after 72 hrs by MTT assay; assay type: functional, cell-based; settings: MDA-MB-435, 72 h; procedure, shortened: as §1
Jurkat [5] = assay: Induction of oxidative stress in human Jurkat cells assessed as GSH to GSSG ratio at 5 uM after 24 hrs by spectrophotometric analysis (reference value: 3.81 +/- 0.22 microg/mg); assay type: functional
Jurkat [6] = assay: Antiproliferative activity against human Jurkat cells after 24 to 72 hrs by MTT assay; assay type: functional, cell-based; procedure, shortened: as §1
[7] = Drug uptake in lysosomes of human PC3 cells at 5 uM after 10 mins by LysoTracker Red dye-based confocal microscopic analysis; assay type: ADME, cell-based; settings: pc-3, 10 min
Procedure, shortened: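 PC3 cells were grown in DMEM with 10% FBS, antibiotics and 2 mM L-glutamine at 37 °C, 5% CO2. Cells were incubated with compound (5 µM) plus LysoTracker Red or MitoTracker Red for 10 min at 37 °C. Live cells were imaged in phenol red-free DMEM by confocal microscopy with a 40X oil objective, exciting at 488 nm (compound) and 543 nm (tracker dyes).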

[8] = Selectivity index, ratio of IC50 for chinese hamster V79 cells to IC50 for human HL60 cells; assay type: functional
Procedure, shortened: (§2)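 Selectivity index is the ratio of the IC50 in a non-cancer murine line (V79 or L929) to the IC50 in the cancer line. […] MTT was 0.5 mg/mL for 3 h, formazan dissolved in DMSO and read at 595 nm as % of control. IC50s were derived by nonlinear regression; triplicate, at least three repeats.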

Jurkat [9] = assay: Induction of oxidative stress in human Jurkat cells assessed as total GSSG levels at 5 uM treated 24 hrs post NAC addition measured after 24 hrs by spectrophotometric analysis (reference value: 0.78 +/- 0.33 microg/mg); assay type: functional
Procedure, shortened: (§3)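 Cells were pretreated 24 h with 5 mM NAC, then exposed 24 h to test compound at 5 µM. Controls received 0.1% DMSO. Extracts were prepared by sonication and HClO4 precipitation, then neutralized with KOH. Total glutathione was read by DTNB/glutathione reductase/NADPH rate at 412 nm. GSSG was measured after 4-vinylpyridine (0.1%, 1 h, RT) and GSH derived by difference. Values are normalized to protein, triplicates, three independent runs.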

HCT-116 [10] = assay: Antiproliferative activity against human HCT116 cells after 72 hrs by MTT assay; assay type: functional, cell-based; settings: HCT-116, 72 h; procedure, shortened: as §1
Jurkat [11] = assay: Induction of oxidative stress in human Jurkat cells assessed as total intracellular thiol levels at 5 uM after 24 hrs by spectrophotometric analysis (reference value: 3.87 +/- 0.55 microg/mg); assay type: functional
[12] = Selectivity index, ratio of IC50 for chinese hamster V79 cells to IC50 for human Jurkat cells; assay type: functional; procedure, shortened: as §2
Jurkat [13] = assay: Induction of oxidative stress in human Jurkat cells assessed as total GSH levels at 5 uM treated 24 hrs post NAC addition measured after 24 hrs by spectrophotometric analysis (reference value: 3.02 +/- 0.21 microg/mg); assay type: functional; procedure, shortened: as §3
Jurkat [14] = assay: Induction of oxidative stress in human Jurkat cells assessed as total intracellular thiol levels at 5 uM treated 24 hrs post NAC addition measured after 24 hrs by spectrophotometric analysis (reference value: 3.87 +/- 0.55 microg/mg); assay type: functional; procedure, shortened: as §3
HL-60 [15] = assay: Induction of oxidative stress in human HL60 cells assessed as GSH to GSSG ratio at 5 uM after 24 hrs by spectrophotometric analysis (reference value: 4.53 +/- 0.55 microg/mg); assay type: functional
[16] = Selectivity index, ratio of IC50 for mouse L929 cells to IC50 for human Jurkat cells; assay type: functional; procedure, shortened: as §2
Jurkat [17] = assay: Induction of oxidative stress in human Jurkat cells assessed as total GSSG levels at 5 uM after 24 hrs by spectrophotometric analysis (reference value: 0.78 +/- 0.33 microg/mg); assay type: functional
HL-60 [18] = assay: Induction of oxidative stress in human HL60 cells assessed as total GSH levels at 5 uM treated 24 hrs post NAC addition measured after 24 hrs by spectrophotometric analysis (reference value: 3.01 +/- 0.11 microg/mg); assay type: functional; procedure, shortened: as §3
HL-60 [19] = assay: Induction of oxidative stress in human HL60 cells assessed as total intracellular thiol levels at 5 uM treated 24 hrs post NAC addition measured after 24 hrs by spectrophotometric analysis (reference value: 3.61 +/- 0.22 microg/mg); assay type: functional; procedure, shortened: as §3
HL-60 [20] = assay: Induction of oxidative stress in human HL60 cells assessed as total intracellular thiol levels at 5 uM after 24 hrs by spectrophotometric analysis (reference value: 3.61 +/- 0.22 microg/mg); assay type: functional
V79 [21] = assay: Antiproliferative activity against chinese hamster V79 cells at 0.04 to 40.92 uM after 24 to 72 hrs by MTT assay; assay type: cell-based, Cricetulus griseus; settings: v79, 40.92 µM; procedure, shortened: as §1
[22] = Selectivity index, ratio of IC50 for mouse L929 cells to IC50 for human HL60 cells; assay type: functional; procedure, shortened: as §2
HL-60 [23] = assay: Induction of oxidative stress in human HL60 cells assessed as total GSSG levels at 5 uM after 24 hrs by spectrophotometric analysis (reference value: 0.66 +/- 0.17 microg/mg); assay type: functional
HL-60 [24] = assay: Induction of oxidative stress in human HL60 cells assessed as total GSH levels at 5 uM after 24 hrs by spectrophotometric analysis (reference value: 3.01 +/- 0.11 microg/mg); assay type: functional
L929 [25] = assay: Antiproliferative activity against mouse L929 cells at 0.04 to 40.92 uM after 24 to 72 hrs by MTT assay; assay type: cell-based; settings: l929, 40.92 µM; procedure, shortened: as §1
Jurkat [26] = assay: Induction of oxidative stress in human Jurkat cells assessed as GSH to GSSG ratio at 5 uM treated 24 hrs post NAC addition measured after 24 hrs by spectrophotometric analysis (reference value: 3.81 +/- 0.22 microg/mg); assay type: functional; procedure, shortened: as §3
HL-60 [27] = assay: Antiproliferative activity against human HL60 cells after 24 to 72 hrs by MTT assay; assay type: functional, cell-based; procedure, shortened: as §1
Jurkat [28] = assay: Induction of oxidative stress in human Jurkat cells assessed as total GSH levels at 5 uM after 24 hrs by spectrophotometric analysis (reference value: 3.02 +/- 0.21 microg/mg); assay type: functional
HL-60 [29] = assay: Induction of oxidative stress in human HL60 cells assessed as GSH to GSSG ratio at 5 uM treated 24 hrs post NAC addition measured after 24 hrs by spectrophotometric analysis (reference value: 4.53 +/- 0.55 microg/mg); assay type: functional; procedure, shortened: as §3
HL-60 [30] = assay: Induction of oxidative stress in human HL60 cells assessed as total GSSG levels at 5 uM treated 24 hrs post NAC addition measured after 24 hrs by spectrophotometric analysis (reference value: 0.66 +/- 0.17 microg/mg); assay type: functional; procedure, shortened: as §3
SF-295 [31] = assay: Cytotoxicity against human SF295 cells after 24 hrs in absence of GSH-OEt by MTT assay; assay type: functional, cell-based; settings: SF-295, 24 h
Procedure, shortened: (§4)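 24 h MTT exposure (0.04–40.92 µM in 0.1% DMSO), with or without co-treatment with GSH ethyl ester (15 mM) to gauge the ROS contribution. MTT was 0.5 mg/mL for 3 h, with formazan dissolved in DMSO and absorbance at 595 nm expressed as % of control. Triplicate, repeated at least three times.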

HCT-116 [32] = assay: Cytotoxicity against human HCT116 cells after 24 hrs in presence of GSH-OEt by MTT assay; assay type: functional, cell-based; settings: HCT-116, 24 h; procedure, shortened: as §4
L929 [33] = assay: Cytotoxicity against mouse L929 cells after 24 hrs in presence of GSH-OEt by MTT assay; assay type: cell-based; settings: L929, 24 h; procedure, shortened: as §4
SF-295 [34] = assay: Cytotoxicity against human SF295 cells after 24 hrs in presence of GSH-OEt by MTT assay; assay type: functional, cell-based; settings: SF-295, 24 h; procedure, shortened: as §4
PC-3 [35] = assay: Cytotoxicity against human PC3 cells after 24 hrs in presence of GSH-OEt by MTT assay; assay type: functional, cell-based; settings: PC-3, 24 h; procedure, shortened: as §4
HCT-116 [36] = assay: Cytotoxicity against human HCT116 cells after 24 hrs in absence of GSH-OEt by MTT assay; assay type: functional, cell-based; settings: HCT-116, 24 h; procedure, shortened: as §4
L929 [37] = assay: Cytotoxicity against mouse L929 cells after 24 hrs in absence of GSH-OEt by MTT assay; assay type: cell-based; settings: L929, 24 h; procedure, shortened: as §4
PC-3 [38] = assay: Cytotoxicity against human PC3 cells after 24 hrs in absence of GSH-OEt by MTT assay; assay type: functional, cell-based; settings: PC-3, 24 h; procedure, shortened: as §4

Structure (SMILES): COc1cccc2c1C(=O)c1c(O)c3c(c(O)c1C2=O)C[C@@](O)(C(=O)CO)C[C@@H]3O[C@H]1C[C@H](N)[C@H](O)[C@H](C)O1 [DOXORUBICIN]
- IC50 (PC-3 [1]): 0.05 µM
- IC50 (L929 [2]): 0.22 µM
- IC50 (SF-295 [3]): 0.45 µM
- IC50 (V79 [4]): 0.25 µM
- IC50 (SW-620): 0.29 µM
- IC50 (MDA-MB-435): 0.94 µM

Structure (SMILES): CC1=CC(C)=[N+]2C1=C(c1ccc(OCc3cn(C4C5=C(OC4(C)C)c4ccccc4C(=O)C5=O)nn3)cc1)c1c(C)cc(C)n1[B-]2(F)F (stereo not drawn)
- IC50 (PC-3 [1]): 2.39 µM
- Activity (Jurkat [5]): 0.21 µg/mg
- IC50 (Jurkat [6]): 0.94 µM
- Drug uptake [7]: Metabolite_Detected
- IC50 (L929 [2]): > 7.72 µM
- Ratio IC50 [8]: >8.5
- Activity (Jurkat [9]): 1.44 µg/mg
- IC50 (HCT-116 [10]): 2.85 µM
- Activity (Jurkat [11]): 3.28 µg/mg
- Ratio IC50 [12]: >8.5
- Activity (Jurkat [13]): 1.58 µg/mg
- Activity (Jurkat [14]): 3.11 µg/mg
- Activity (HL-60 [15]): 0.31 µg/mg
- IC50 (SF-295 [3]): > 7.72 µM
- Ratio IC50 [16]: >8.5
- Activity (Jurkat [17]): 2.57 µg/mg
- Activity (HL-60 [18]): 1.19 µg/mg
- Activity (HL-60 [19]): 2.83 µg/mg
- Activity (HL-60 [20]): 3.01 µg/mg
- Activity (V79 [21]): Non-Toxic
- Ratio IC50 [22]: >8.5
- IC50 (V79 [4]): > 7.72 µM
- Activity (HL-60 [23]): 2.18 µg/mg
- Activity (HL-60 [24]): 0.72 µg/mg
- Activity (L929 [25]): Non-Toxic
- Activity (Jurkat [26]): 1.08 µg/mg
- IC50 (HL-60 [27]): 0.92 µM
- Activity (Jurkat [28]): 0.6 µg/mg
- Activity (HL-60 [29]): 0.76 µg/mg
- IC50 (SW-620): > 7.72 µM
- Activity (HL-60 [30]): 1.47 µg/mg
- IC50 (MDA-MB-435): > 7.72 µM

Structure (SMILES): CC1(C)OC2=C(C(=O)c3ccccc3C2=O)C1n1cc(CNC2=[N+]3C(=C(c4ccccc4)c4ccc(Cl)n4[B-]3(F)F)C=C2)nn1 (stereo not drawn)
- IC50 (SF-295 [31]): > 40 µM
- IC50 (PC-3 [1]): > 8.1 µM
- IC50 (L929 [2]): > 8.1 µM
- IC50 (HCT-116 [10]): > 8.1 µM
- IC50 (HCT-116 [32]): > 40 µM
- IC50 (SF-295 [3]): > 8.1 µM
- IC50 (L929 [33]): > 40 µM
- IC50 (SF-295 [34]): > 40 µM
- IC50 (V79 [4]): > 8.1 µM
- IC50 (PC-3 [35]): > 40 µM
- IC50 (HCT-116 [36]): > 40 µM
- IC50 (L929 [37]): > 40 µM
- IC50 (SW-620): > 8.1 µM
- IC50 (MDA-MB-435): > 8.1 µM
- IC50 (PC-3 [38]): > 40 µM
